The source made the active and inactive calls. No cut-off for these calls is given here.
Legend:
[1] = Inhibition of [3H]DAMGO binding to Opioid receptor mu 1
Procedure, shortened: (§1)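 Membranes from cells expressing the receptor, homogenized and washed in Tris, resuspended in 50 mM Tris pH 7.5. Incubated 60–120 min at 25 °C with [3H]DAMGO (mu), [3H]DPDPE (delta) or [3H]U69593 (kappa), about 15–30 μg protein. Filtration on glass fiber filters, scintillation counting. IC50 from at least six test concentrations; Ki by Cheng–Prusoff.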

[2] = Inhibition of [3H]DPDPE binding to Opioid receptor delta 1; procedure, shortened: as §1
[3] = Maximum efficacy for [35S]GTP-gamma-S, binding to Opioid receptor kappa 1; assay type: functional
Procedure, shortened: (§2)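 Membranes from cells expressing the receptor, washed and resuspended in 20 mM Hepes, 10 mM MgCl2, 100 mM NaCl, pH 7.4. 8–15 μg protein incubated 60 min at 25 °C with 50 pM [35S]GTP-γ-S, 10 μM GDP and test compound. Bound label collected on glass fiber filters and counted; EC50 for stimulation of binding.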

[4] = Maximum efficacy for [35S]GTP-gamma-S, binding to Opioid receptor mu 1; assay type: functional; procedure, shortened: as §2
[5] = Maximum efficacy for [35S]GTP-gamma-S, binding to Opioid receptor delta 1; assay type: functional; procedure, shortened: as §2
[6] = Inhibition of [3H]U-69593 binding to Opioid receptor kappa 1; procedure, shortened: as §1
[7] = Maximum efficacy for [35S]GTP-gamma-S, binding to Opioid receptor kappa 1; no activity; assay type: functional; procedure, shortened: as §2
[8] = Stimulation of [35S]GTP-gamma-S, binding at Opioid receptor kappa; no activity; assay type: functional; procedure, shortened: as §2
[9] = Stimulation of [35S]GTP-gamma-S, binding at Opioid receptor kappa 1; not active; assay type: functional; procedure, shortened: as §2
[10] = Stimulation of [35S]GTP-gamma-S, binding at Opioid receptor mu1; not active; assay type: functional; procedure, shortened: as §2
[11] = Maximum efficacy for [35S]GTP-gamma-S, binding to mu opioid receptor; not active; assay type: functional; procedure, shortened: as §2
[12] = Maximum efficacy for [35S]GTP-gamma-S, binding to Opioid receptor kappa 1; not active; assay type: functional; procedure, shortened: as §2

Row | SMILES | Ki [1] | Ki [2] | Emax [3] | Emax [4] | Emax [5] | Ki [6] | Emax [7] | EC50 [8] | EC50 [9] | EC50 [10] | Emax [11] | Emax [12]
1 | COC(=O)C1OC(SC2C=C[C@H]3[C@H]4Cc5ccc(O)c6c5[C@@]3(CCN4C)[C@H]2O6)C(OC(C)=O)C(OC(C)=O)C1OC(C)=O (stereo partly drawn) | 5.4 µM | 15.6 µM | 23.5 | 88.3 | 104 | 11 µM | – | – | – | – | – | –
2 | CN1CC[C@]23c4c5ccc(O)c4O[C@H]2[C@@H](O)C=C[C@H]3[C@H]1C5 | – | – | – | 93 | – | – | – | – | – | – | – | –
3 | CC(=O)OC1C(CO)OC(SC2C=C[C@H]3[C@H]4Cc5ccc(O)c6c5[C@@]3(CCN4C)[C@H]2O6)C(OC(C)=O)C1OC(C)=O (stereo partly drawn) | 5.4 µM | 56.2 µM | 42.5 | 64.5 | 51.5 | 136 µM | – | – | – | – | – | –
4 | CC(=O)OCC1OC(SC2C=C[C@H]3[C@H]4Cc5ccc(OC(C)=O)c6c5[C@@]3(CCN4C)[C@H]2O6)C(OC(C)=O)C(OC(C)=O)C1OC(C)=O (stereo partly drawn) | 305 µM | 762 µM | 36.9 | 44.1 | 39.3 | 1390 µM | – | – | – | – | – | –
5 | CN1CC[C@]23c4c5ccc(O)c4O[C@H]2[C@@H](O[C@@H]2O[C@H](C(=O)O)[C@@H](O)[C@H](O)[C@H]2O)C=C[C@H]3[C@H]1C5 [MORPHINE GLUCURONIDE] | 12.9 µM | 170 µM | – | 45 | 80 | 4060 µM | inactive | – | – | – | – | –
6 | CC(=O)OCC1OC(SC2C=C[C@H]3[C@H]4Cc5ccc(O)c6c5[C@@]3(CCN4C)[C@H]2O6)C(OC(C)=O)C(OC(C)=O)C1OC(C)=O (stereo in doubt; 5e) [listing 1 of 2 here] | – | – | 26.5 | 76 | 45.5 | – | – | – | – | – | – | –
7 | CC(=O)OCC1OC(SC2C=C[C@H]3[C@H]4Cc5ccc(O)c6c5[C@@]3(CCN4C)[C@H]2O6)C(OC(C)=O)C(OC(C)=O)C1OC(C)=O (stereo in doubt; 5e) [listing 2 of 2 here] | – | 19.5 µM | – | – | – | 2970 µM | – | – | – | – | – | –
8 | COC(=O)C1OC(SC2C=C[C@H]3[C@H]4Cc5ccc(OC(C)=O)c6c5[C@@]3(CCN4C)[C@H]2O6)C(OC(C)=O)C(OC(C)=O)C1OC(C)=O (stereo partly drawn) | 100 µM | 528 µM | – | 37.8 | 46.8 | 189 µM | inactive | Not Active | – | – | – | –
9 | COc1ccc2c3c1O[C@H]1C(SC4OC(C(=O)O)C(OC(C)=O)C(OC(C)=O)C4OC(C)=O)C=C[C@H]4[C@@H](C2)N(C)CC[C@]314 (stereo partly drawn) | 463 µM | 2680 µM | – | – | 44.2 | > 10000 µM | – | – | Not Active | Not Active | inactive | inactive
10 | COC(=O)C1OC(SC2C=C[C@H]3[C@H]4Cc5ccc(OC)c6c5[C@@]3(CCN4C)[C@H]2O6)C(OC(C)=O)C(OC(C)=O)C1OC(C)=O (stereo partly drawn) | 64 µM | 438 µM | 24.3 | 19.3 | 64.3 | 499 µM | – | – | – | – | – | –
11 | CC(=O)OC1C(SC2C=C[C@H]3[C@H]4Cc5ccc(O)c6c5[C@@]3(CCN4C)[C@H]2O6)OC(C(=O)O)C(OC(C)=O)C1OC(C)=O (stereo partly drawn) | 8.7 µM | 31.4 µM | – | 46.6 | 78.7 | 288 µM | – | – | Not Active | – | – | inactive

Reference: ChEMBL document CHEMBL1138838, “Design, chemical synthesis, and biological evaluation of thiosaccharide analogues of morphine- and codeine-6-glucuronide” (J Med Chem, 2004)
